Data: ChEMBL document CHEMBL1125365, “Acyl-CoA:cholesterol O-acyl transferase (ACAT) inhibitors. 1. 2-(Alkylthio)-4,5-diphenyl-1H-imidazoles as potent inhibitors of ACAT” (J Med Chem, 1992)

Key:
Rattus norvegicus = assay: Tested in vivo for anti-hypercholesterolaemic activity in male Sprague-Dawley rat.; assay type: functional
Outline: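 Compound was given at 0.03% w/w in the diet (about 30 mg/kg/day). Basal-diet rats (n = 4) gave a baseline that was subtracted. Plasma cholesterol was measured enzymatically, and the result was expressed as percent change versus undosed controls.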

[1] = target: T1, Sterol O-acyltransferase 1 (Rattus norvegicus) (UniProt O70536); assay: In vitro acyl coenzyme A:cholesterol acyltransferase (ACAT) activity in rat liver microsome at a concentration of 10 micro g/mL; assay type: microsomes
T1 sequence (whole entry): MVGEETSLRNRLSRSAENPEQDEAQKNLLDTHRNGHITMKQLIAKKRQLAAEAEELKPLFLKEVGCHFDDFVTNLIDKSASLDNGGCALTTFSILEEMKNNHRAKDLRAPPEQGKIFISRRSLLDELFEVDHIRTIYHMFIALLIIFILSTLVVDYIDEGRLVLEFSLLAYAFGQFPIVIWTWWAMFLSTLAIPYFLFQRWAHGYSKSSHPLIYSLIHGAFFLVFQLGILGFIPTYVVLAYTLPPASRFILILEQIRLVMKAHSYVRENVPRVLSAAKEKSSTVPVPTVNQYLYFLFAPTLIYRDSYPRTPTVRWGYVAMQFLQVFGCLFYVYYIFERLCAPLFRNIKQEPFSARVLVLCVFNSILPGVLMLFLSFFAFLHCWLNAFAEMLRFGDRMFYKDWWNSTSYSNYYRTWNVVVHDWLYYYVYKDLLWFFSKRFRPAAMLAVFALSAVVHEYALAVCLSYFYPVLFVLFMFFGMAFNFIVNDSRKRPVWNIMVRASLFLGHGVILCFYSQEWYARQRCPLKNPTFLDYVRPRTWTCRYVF
Outline: (§1)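 Enzyme source was hepatic microsomes from cholesterol-fed rats, 60 μg microsomal protein per reaction, with 90 μM radiolabeled oleoyl-CoA. Cholesterol ester formed was separated by TLC and quantified by scintillation counting. Compounds were tested at a single fixed concentration of 1 or 10 μg/mL, and results were given as percent inhibition of enzyme activity.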

[2] = target: T2, Sterol O-acyltransferase 1 (Rattus norvegicus, UniProt O70536); assay: Inhibition of acyl coenzyme A:cholesterol acyltransferase (ACAT) activity in rat liver microsome; assay type: microsomes
T2 sequence (O70536 whole entry): T1 sequence (whole entry)
Outline: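 The assay used rat hepatic microsomes from cholesterol-fed animals (60 μg protein) and 90 μM radiolabeled oleoyl-CoA. Cholesterol ester product was resolved by TLC and counted by scintillation. IC50 was the concentration inhibiting 50% of enzyme activity.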

[3] = target: T1, Sterol O-acyltransferase 1 (Rattus norvegicus); assay: Tested in vitro for acyl coenzyme A:cholesterol acyltransferase (ACAT) activity in rat liver microsome at a concentration of 1 micro g/mL; assay type: microsomes; outline: as §1

Compound | inhibition [1] | IC50 [2] | inhibition [3] | Change (Rattus norvegicus)
C[C@@]1(O)CC(=O)O[C@@H](CSc2nc(-c3ccccc3)c(-c3ccccc3)s2)C1.C[C@]1(O)CC(=O)O[C@@H](CSc2nc(-c3ccccc3)c(-c3ccccc3)s2)C1 | 4% |  |  | 
CCOC(CSc1nc(-c2ccco2)c(-c2ccco2)[nH]1)OCC |  |  | 34% | 
CCOC(=O)CC(C)(O)CC(O)CSc1nc(-c2ccccc2)c(-c2ccccc2)[nH]1 (configuration not stated) |  | 280 nM | 91% | 
c1ccc(-c2nc(SCCCC3OCCCO3)[nH]c2-c2ccccc2)cc1 |  | 47 nM | 96% | -57%
COC(CSc1nc(-c2ccccc2)c(-c2ccccc2)[nH]1)OC | 99% | 580 nM |  | 
c1ccc(-c2nc(SCCC3OCCCO3)[nH]c2-c2ccccc2)cc1 |  | 730 nM | 80% | 
c1ccc(-c2nc(SCC3CCCCC3)[nH]c2-c2ccccc2)cc1 |  | 100 nM | 95% | -92%
CC(C)c1ccc(-c2nc(SC[C@H]3C[C@@](C)(O)CC(=O)O3)[nH]c2-c2ccc(C(C)C)cc2)cc1.CC(C)c1ccc(-c2nc(SC[C@H]3C[C@](C)(O)CC(=O)O3)[nH]c2-c2ccc(C(C)C)cc2)cc1 |  | 230 nM | 90% | 
C[C@@]1(O)CC(=O)O[C@@H](CSc2nc(-c3ccc(C(F)(F)F)cc3)c(-c3ccc(C(F)(F)F)cc3)[nH]2)C1.C[C@]1(O)CC(=O)O[C@@H](CSc2nc(-c3ccc(C(F)(F)F)cc3)c(-c3ccc(C(F)(F)F)cc3)[nH]2)C1 | 95% | 1000 nM |  | 
c1ccc(CSc2nc(-c3ccccc3)c(-c3ccccc3)[nH]2)cc1 |  | 290 nM | 90% | 
C[C@@]1(O)CC(=O)O[C@@H](CS(=O)(=O)c2nc(-c3ccccc3)c(-c3ccccc3)[nH]2)C1 | 23% |  |  | 
O=C(O)CCC(O)CSc1nc(-c2ccccc2)c(-c2ccccc2)[nH]1 (configuration not stated) | 76% |  |  | 
CO[C@@H]1C[C@@](C)(O)C[C@H](CSc2nc(-c3ccccc3)c(-c3ccccc3)[nH]2)O1 |  | 82 nM | 93% | 
CC(C)(C)c1ccc(-c2nc(SC[C@H]3C[C@@](C)(O)CC(=O)O3)[nH]c2-c2ccc(C(C)(C)C)cc2)cc1.CC(C)(C)c1ccc(-c2nc(SC[C@H]3C[C@](C)(O)CC(=O)O3)[nH]c2-c2ccc(C(C)(C)C)cc2)cc1 |  |  | 32% | 
COc1ccc(-c2nc(SCC3C[C@](C)(O)CC(=O)O3)[nH]c2-c2ccc(OC)cc2)cc1 (some centres not stated) | 87% | 420 nM |  | 
COc1ccccc1-c1nc(SC[C@H]2C[C@@](C)(O)CC(=O)O2)[nH]c1-c1ccccc1OC.COc1ccccc1-c1nc(SC[C@H]2C[C@](C)(O)CC(=O)O2)[nH]c1-c1ccccc1OC |  |  | 29% | 
C[C@@]1(O)CC(=O)O[C@@H](CSc2nc(-c3ccccc3)c(-c3ccccc3)n2-c2ccccc2)C1.C[C@]1(O)CC(=O)O[C@@H](CSc2nc(-c3ccccc3)c(-c3ccccc3)n2-c2ccccc2)C1 | 32% |  |  | 
COc1ccc(-c2nc(S)[nH]c2-c2ccc(OC)cc2)cc1 | 42% |  |  | 

Compound | inhibition [1] | IC50 [2] | inhibition [3] | Change (Rattus norvegicus)
CC(O)(CC(=O)OC(C)(C)C)CC(O)CSc1nc2c3ccccc3c3ccccc3c2[nH]1 (configuration not stated) |  |  | 41% | 
CCOC(CSc1nc(-c2ccccc2)c(-c2ccccc2)[nH]1)OCC | 99% | 250 nM |  | -37%
CCOC(CSc1nc(-c2ccccn2)c(-c2ccccn2)[nH]1)OCC | 15% |  |  | 
C[C@@]1(O)CC(=O)OC(CSc2nc(-c3ccccc3)c[nH]2)C1 (some centres not stated) | 0% |  |  | 
CO[C@H]1O[C@H](CSc2nc(-c3ccccc3)c(-c3ccccc3)[nH]2)[C@@H](O)[C@H](O)[C@@H]1O |  |  | 52% | 
c1ccc(-c2nc(SCC3OCCCO3)[nH]c2-c2ccccc2)cc1 | 97% | 180 nM |  | -10%
C[C@@]1(O)CC(=O)O[C@@H](CSc2nc(-c3ccccc3)c(-c3ccccc3)o2)C1.C[C@]1(O)CC(=O)O[C@@H](CSc2nc(-c3ccccc3)c(-c3ccccc3)o2)C1 | 13% |  |  | 
C[C@]1(O)CC(=O)OC(CSc2nc(-c3ccccc3)n(-c3ccccc3)n2)C1 (some centres not stated) |  |  | 12% | 
CC(O)(CC(=O)OC(C)(C)C)CC(O)CSc1nc(-c2ccc(Cl)cc2)c(-c2ccc(Cl)cc2)[nH]1 (configuration not stated) | 97% | 250 nM |  | -53%
Cc1ccc(-c2nc(SC[C@H]3C[C@@](C)(O)CC(=O)O3)[nH]c2-c2ccc(C)cc2)cc1.Cc1ccc(-c2nc(SC[C@H]3C[C@](C)(O)CC(=O)O3)[nH]c2-c2ccc(C)cc2)cc1 | 99% | 170 nM |  | 
COc1ccccc1-c1nc(S)[nH]c1-c1ccccc1OC |  |  | 0% | 
CCSc1nc(-c2ccccc2)c(-c2ccccc2)[nH]1 | 99% | 770 nM |  | 
CO[C@H]1C[C@@](C)(O)C[C@H](CSc2nc(-c3ccccc3)c(-c3ccccc3)[nH]2)O1 |  | 280 nM | 89% | 
Cn1c(SC[C@H]2C[C@@](C)(O)CC(=O)O2)nc(-c2ccccc2)c1-c1ccccc1.Cn1c(SC[C@H]2C[C@](C)(O)CC(=O)O2)nc(-c2ccccc2)c1-c1ccccc1 | 90% | 2600 nM |  | 
CC(O)(CC(=O)[O-])CC(O)CSc1nc(-c2ccccc2)c(-c2ccccc2)[nH]1.[Na+] (configuration not stated) | 66% |  |  | -33%
C[C@@]1(O)CC(=O)OC(CSc2nc(-c3ccc(F)cc3)c(-c3ccc(F)cc3)[nH]2)C1 (some centres not stated) | 97% | 790 nM |  | 
COc1ccc(-c2nc(SCC3C[C@@](C)(O)CC(=O)O3)[nH]c2-c2ccc(OC)cc2)cc1 (some centres not stated) | 96% | 340 nM |  | 
COc1cccc(-c2nc(SCC3C[C@](C)(O)CC(=O)O3)[nH]c2-c2cccc(OC)c2)c1 (some centres not stated) | 97% | 570 nM |  | 

Continued, in another order:

inhibition [1] | IC50 [2] | inhibition [3] | Compound | Change (Rattus norvegicus)
98% | 200 nM |  | CC1=CC(=O)OC(CSc2nc(-c3ccccc3)c(-c3ccccc3)[nH]2)C1 (configuration not stated) | 27%
 | 910 nM | 89% | O=C1CC(O)CC(CSc2nc(-c3ccccc3)c(-c3ccccc3)[nH]2)O1 (configuration not stated) | 
98% | 440 nM |  | CC1=CC(=O)OC(CSc2nc(-c3cccc(Cl)c3)c(-c3cccc(Cl)c3)[nH]2)C1 (configuration not stated) | 
 | 160 nM | 94% | C[C@@]1(O)CC(O)O[C@@H](CSc2nc(-c3ccccc3)c(-c3ccccc3)[nH]2)C1 (some centres not stated) | 
98% | 170 nM |  | C[C@@]1(O)CC(=O)OC(CSc2nc(-c3ccccc3)c(-c3ccccc3)[nH]2)C1 (some centres not stated) | -105%
 | 90 nM | 92% | CO[C@H]1C[C@H](O)C[C@@H](CSc2nc(-c3ccccc3)c(-c3ccccc3)[nH]2)O1 | 
95% | 1700 nM |  | CC1=CC(=O)OC(CSc2nc(-c3ccccc3Cl)c(-c3ccccc3Cl)[nH]2)C1 (configuration not stated) | 
20% |  |  | O=C(O)CCCCCSc1nc(-c2ccccc2Cl)c(-c2ccccc2Cl)[nH]1 | 
 | 610 nM | 86% | O=C1CCCC(CSc2nc(-c3ccccc3)c(-c3ccccc3)[nH]2)N1 (configuration not stated) | 
 |  | 87% | Clc1ccc(-c2[nH]c(SCC3CCCCO3)nc2-c2ccccc2)cc1 (configuration not stated) | 
 | 560 nM | 90% | Clc1cccc(-c2[nH]c(SCC3CCCCO3)nc2-c2ccccc2)c1 (configuration not stated) | 
98% | 180 nM |  | C[C@@]1(O)CC(=O)OC(CSc2nc(-c3ccc(Cl)cc3)c(-c3ccc(Cl)cc3)[nH]2)C1 (some centres not stated) | -11%
98% | 140 nM |  | C[C@]1(O)CC(=O)OC(CSc2nc(-c3ccccc3)c(-c3ccccc3)[nH]2)C1 (some centres not stated) | -35%
27% |  |  | Sc1nc(-c2ccccc2Cl)c(-c2ccccc2Cl)[nH]1 | 
95% | 740 nM |  | O=C1CCCC(CSc2nc(-c3ccccc3)c(-c3ccccc3)[nH]2)O1 (configuration not stated) | 16%
 | 360 nM | 87% | O=C1CCC(CSc2nc(-c3ccccc3)c(-c3ccccc3)[nH]2)N1 (configuration not stated) | 
96% | 610 nM |  | CC1=CC(=O)OC(CSc2nc(-c3ccc(F)cc3)c(-c3ccc(F)cc3)[nH]2)C1 (configuration not stated) | 
 |  | 76% | Clc1ccccc1-c1[nH]c(SCC2CCCCO2)nc1-c1ccccc1 (configuration not stated) | 
78% |  |  | O=C1CCC(CSc2nc(-c3ccccc3)c(-c3ccccc3)[nH]2)O1 (configuration not stated) | 
 | 110 nM | 93% | C[C@@]1(O)CC(=O)OC(CSc2nc(-c3cccc(Cl)c3)c(-c3cccc(Cl)c3)[nH]2)C1 (some centres not stated) | 
97% | 280 nM |  | CC1=CC(=O)OC(CSc2nc(-c3ccc(C)cc3)c(-c3ccc(C)cc3)[nH]2)C1 (configuration not stated) | 
99% | 140 nM |  | C[C@@]1(O)CC(=O)OC(CSc2nc(-c3ccccc3Cl)c(-c3ccccc3Cl)[nH]2)C1 (some centres not stated) | 
 |  | 77% | CC1=CC(=O)OC(CSc2nc(-c3ccc(Cl)cc3)c(-c3ccc(Cl)cc3)[nH]2)C1 (configuration not stated) | 
